Test results taken from ChEMBL document CHEMBL1126882, “Orally active central dopamine and serotonin receptor ligands: 5-, 6-, 7-, and 8-[[trifluoromethyl)sulfonyl]oxy]-2-(di-n-propylamino)tetralins and the formation of active metabolites in vivo” (J Med Chem, 1993).
The source made the active and inactive calls. No cut-off for these calls is given here.

Columns and labels:
[1] = test system: Rattus norvegicus; experiment: Effective dose for half-maximal decrease in the accumulation of 5-hydroxytryptophan (5-HTP) in reserpinized rat brain striatal area by sc administration; Inactive; assay type: functional, organism-based
How it was run: (§1)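 Male Sprague-Dawley rats (200-300 g) got reserpine 5 mg/kg sc 18 h before. The test drug (saline) was given sc or po (po rats fasted 18 h), with NSD 1015, 30 min before decapitation. DOPA and 5-HTP in limbic, striatal and hemispheral tissue were measured by HPLC-ED. ED50 (half-maximal decrease) was taken from 4-6-dose curves, with deviation estimated graphically from SEM.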

[2] = test system: Rattus norvegicus; experiment: Effective dose for half-maximal decrease in the accumulation of 5-hydroxytryptophan (5-HTP) in reserpinized rat brain hemispheral area by sc administration; Inactive; assay type: functional, organism-based; how it was run: as §1
[3] = test system: Rattus norvegicus; experiment: Effective dose for half-maximal decrease in the accumulation of 5-hydroxytryptophan (5-HTP) in reserpinized rat brain limbic area by sc administration; Inactive; assay type: functional, organism-based; how it was run: as §1
[4] = target: T1, 5-hydroxytryptamine receptor 1A (Rattus norvegicus, UniProt P19327); experiment: Binding affinity against 5-hydroxytryptamine 1A receptor in homogenated rat brain tissue, using by [3H]8-OH-DPAT as radioligand; assay type: tissue-based
T1 sequence (P19327 whole entry): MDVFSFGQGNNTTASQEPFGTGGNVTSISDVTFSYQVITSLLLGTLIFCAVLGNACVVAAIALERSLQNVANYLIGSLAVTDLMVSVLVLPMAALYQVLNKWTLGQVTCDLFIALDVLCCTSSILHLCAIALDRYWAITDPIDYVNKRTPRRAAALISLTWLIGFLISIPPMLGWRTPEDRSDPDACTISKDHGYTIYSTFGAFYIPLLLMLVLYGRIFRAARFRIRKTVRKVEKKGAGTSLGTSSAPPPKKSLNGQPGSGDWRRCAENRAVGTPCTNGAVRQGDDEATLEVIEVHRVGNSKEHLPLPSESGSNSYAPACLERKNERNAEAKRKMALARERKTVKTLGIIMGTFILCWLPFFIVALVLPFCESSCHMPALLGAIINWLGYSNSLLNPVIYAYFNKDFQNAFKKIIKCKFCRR
How it was run: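 Rat brain homogenate was washed and preincubated in 50 mM Tris (pH 8.0) containing NaCl, CaCl2 and MgCl2, plus 10 μM pargyline. Nonspecific binding was defined with 10 μM 5-HT. Six drug concentrations (10⁻⁴-10⁻⁹ M) were tested, triplicate or single run. IC50 came from a semilog plot with linear regression.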

[5] = species on record: Rattus norvegicus; experiment: DA agonist induced behavior was charecterised by increased locomotion, sniffing and licking.+ indicates low intensity of behavioral effect; assay type: functional, organism-based
How it was run: (§2)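 Male Sprague-Dawley rats (200-300 g) given reserpine 5 mg/kg sc in the neck 18 h before testing. The test compound, in 0.9% saline, was given sc in the neck (n = 4-5). Rats were placed singly in photocell motility meters right after dosing. Counts were recorded over 30 min, alongside gross behavioural observation of 5-HT and DA signs. Statistics: ANOVA with Fischer's PLSD versus reserpine controls.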

[6] = test system: Rattus norvegicus; experiment: post-synaptic agonistic effects by increase in locomotor activity at the dose of 2.2 umol/kg, sc in reserpinized rat; assay type: functional
[7] = target: T2, Dopamine receptor (Rattus norvegicus) (UniProt P25115+P19020+P30729+P18901+P61169); experiment: Effective dose for half-maximal decrease in the accumulation of DOPA in reserpinized rat brain limbic area by sc administration; assay type: functional, organism-based; how it was run: as §1
[8] = target: T2, Dopamine receptor (Rattus norvegicus); experiment: Effective dose for half-maximal decrease in the accumulation of DOPA in reserpinized rat brain striatal area by sc administration; assay type: functional, organism-based; how it was run: as §1
[9] = target: T3, D(2) dopamine receptor (Rattus norvegicus, UniProt P61169); experiment: Binding affinity against dopamine receptor D2 in homogenated rat brain tissue, using by ([3H]N00437) as radioligand; assay type: tissue-based
How it was run: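 Striata from male Wistar rats were washed in Tris (pH 7.5) containing EDTA, KCl and CaCl2. Tissue (1.25 mg original) was incubated with 0.2 nM [3H]-N-0437 (final) for 90 min at 25 °C, then filtered and counted by scintillation. Nonspecific binding was defined with 1 μM 6,7-ADTN. IC50 was read from a hand-fitted sigmoid curve, in triplicate.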

[10] = target: T2, Dopamine receptor (Rattus norvegicus); experiment: (§3) Effective dose for half-maximal decrease in the accumulation of DOPA in reserpinized rat brain hemispheral area by sc administration; Inactive; assay type: functional, organism-based; how it was run: as §1
[11] = test system: Rattus norvegicus; experiment: post-synaptic agonistic effects by increase in locomotor activity at the dose of 12.5 umol/kg, sc in reserpinized rat (p<0.005); assay type: functional; how it was run: as §2
[12] = target: T3, D(2) dopamine receptor; experiment: Binding affinity against dopamine receptor D2 in rat brain tissue using [3H]spiperone; assay type: tissue-based
How it was run: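 Rat striatal membranes were prepared in 50 mM potassium phosphate (pH 7.4). They were incubated with 0.5 nM [3H]spiperone (3 mg original tissue) for 10 min at 37 °C. Specific binding was defined with 10 μM 6,7-ADTN. Six drug concentrations (10⁻⁴-10⁻⁹ M) were tested, in triplicate or in a single experiment.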

[13] = test system: Rattus norvegicus; experiment: (§4) Effective dose for half-maximal decrease in the accumulation of 5-hydroxytryptophan (5-HTP) in reserpinized rat brain striatal area by sc administration; assay type: functional; how it was run: as §1
[14] = test system: Rattus norvegicus; experiment: Effective dose for half-maximal decrease in the accumulation of 5-hydroxytryptophan (5-HTP) in reserpinized rat brain hemispheral area by po administration; assay type: functional; how it was run: as §1
[15] = test system: Rattus norvegicus; experiment: (§5) Effective dose for half-maximal decrease in the accumulation of 5-hydroxytryptophan (5-HTP) in reserpinized rat brain hemispheral area by sc administration; assay type: functional; how it was run: as §1
[16] = test system: Rattus norvegicus; experiment: Effective dose for half-maximal decrease in the accumulation of 5-hydroxytryptophan (5-HTP) in reserpinized rat brain limbic area by po administration; assay type: functional; how it was run: as §1
[17] = test system: Rattus norvegicus; experiment: Effective dose for half-maximal decrease in the accumulation of 5-hydroxytryptophan (5-HTP) in reserpinized rat brain limbic area by sc administration; assay type: functional; how it was run: as §1
[18] = test system: Rattus norvegicus; experiment: Effective dose for half-maximal decrease in the accumulation of 5-hydroxytryptophan (5-HTP) in reserpinized rat brain striatal area by po administration; assay type: functional; how it was run: as §1
[19] = Half-lives were estimated from the elimination phase of the blood conc-time curve after oral administration; assay type: ADME, organism-based; conditions: rat, whole blood
How it was run: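 Male Sprague-Dawley rats (300 g) with arterial catheters were dosed 24 h after surgery. Doses: 40 μmol/kg po by gavage and 5 μmol/kg iv, or 20 po and 1 iv. Po rats were fasted 18 h. Blood was sampled from 5 min to 12 h and measured by GC-MS after extraction at pH 11 against an internal standard, samples in duplicate. AUC po/iv came from n = 4 per route. Half-life was read graphically from the oral elimination phase.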

[20] = test system: Rattus norvegicus; experiment: as §3; assay type: functional, organism-based; how it was run: as §1
[21] = test system: Rattus norvegicus; experiment: Effective dose for half-maximal decrease in the accumulation of DOPA in reserpinized rat brain striatal area by sc administration; Inactive; assay type: functional, organism-based; how it was run: as §1
[22] = test system: Rattus norvegicus; experiment: Effective dose for half-maximal decrease in the accumulation of DOPA in reserpinized rat brain limbic area by po administration; Partial response at the highest dose tested; assay type: functional, organism-based; how it was run: as §1
[23] = test system: Rattus norvegicus; experiment: Effective dose for half-maximal decrease in the accumulation of DOPA in reserpinized rat brain limbic area by sc administration; Inactive; assay type: functional, organism-based; how it was run: as §1
[24] = test system: Rattus norvegicus; experiment: Effective dose for half-maximal decrease in the accumulation of DOPA in reserpinized rat brain striatal area by po administration; Partial response at the highest dose tested; assay type: functional, organism-based; how it was run: as §1
[25] = test system: Rattus norvegicus; experiment: post-synaptic agonistic effects by increase in locomotor activity at the dose of 0.2 umol/kg, sc in reserpinized rat (p<0.005); assay type: functional; how it was run: as §2
[26] = test system: Rattus norvegicus; experiment: post-synaptic agonistic effects by increase in locomotor activity at the dose of 1.0 umol/kg, sc in reserpinized rat; assay type: functional; how it was run: as §2
[27] = as §4; assay type: functional; how it was run: as §1
[28] = as §5; assay type: functional; how it was run: as §1
[29] = test system: Rattus norvegicus; experiment: Effective dose for half-maximal decrease in the accumulation of 5-hydroxytryptophan (5-HTP) in reserpinized rat brain limbic area by sc administration; partial response at the highest dose tested; assay type: functional, organism-based; how it was run: as §1
[30] = target: T2, Dopamine receptor (Rattus norvegicus); experiment: Effective dose for half-maximal decrease in the accumulation of DOPA in reserpinized rat brain hemispheral area by sc administration; partial response at the highest dose tested; assay type: functional, organism-based; how it was run: as §1
[31] = test system: Rattus norvegicus; experiment: post-synaptic agonistic effects by increase in locomotor activity at the dose of 50 umol/kg, sc in reserpinized rat (p<0.005); assay type: functional

T3 sequence (P61169 whole entry): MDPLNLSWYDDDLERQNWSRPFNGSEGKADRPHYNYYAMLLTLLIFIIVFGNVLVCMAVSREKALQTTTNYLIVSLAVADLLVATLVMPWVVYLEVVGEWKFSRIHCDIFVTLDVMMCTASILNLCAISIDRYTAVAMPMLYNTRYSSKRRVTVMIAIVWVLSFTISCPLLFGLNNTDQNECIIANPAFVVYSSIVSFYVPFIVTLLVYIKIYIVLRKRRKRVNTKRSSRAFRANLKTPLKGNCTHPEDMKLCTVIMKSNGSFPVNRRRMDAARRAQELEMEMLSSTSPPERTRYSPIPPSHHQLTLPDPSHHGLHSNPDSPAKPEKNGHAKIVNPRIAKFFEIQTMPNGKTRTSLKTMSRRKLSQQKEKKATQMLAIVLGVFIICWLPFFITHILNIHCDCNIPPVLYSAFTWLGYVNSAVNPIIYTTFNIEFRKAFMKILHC

CCCN(CCC)[C@@H]1CCc2ccc(O)cc2C1
ED50 [1]: inactive | ED50 [2]: inactive | ED50 [3]: inactive | Ki [4]: 3.26 µM | Behavioral observation [5]: Partially active | Counts/30 [6]: 100 counts/30 min

CCCN(CCC)C1CCc2cc(OS(=O)(=O)C(F)(F)F)ccc2C1 (centres undefined)
ED50 [1]: inactive | ED50 [2]: inactive | ED50 [3]: inactive | Ki [4]: 16 µM | ED50 [7]: 2 µmol/kg | ED50 [8]: 1.3 µmol/kg | Ki [9]: 99 nM | ED50 [10]: inactive | Behavioral syndrome [5]: Partially active | Counts/30 [11]: 80 min | Ki [12]: 1570 nM

CCCN(CCC)C1CCc2cccc(O)c2C1 (centres undefined) [8-OH-DPAT]
ED50 [13]: 0.04 µmol/kg | ED50 [14]: 7.6 µmol/kg | ED50 [15]: 0.07 µmol/kg | ED50 [16]: 3 µmol/kg | ED50 [17]: 0.05 µmol/kg | ED50 [18]: 7.9 µmol/kg | half-life [19]: 72 min | ED50 [20]: inactive | ED50 [21]: inactive | ED50 [22]: Weak activity | ED50 [23]: inactive | ED50 [24]: Weak activity | Counts/30 [25]: 66 counts/30 min

CCCN(CCC)C1CCc2ccc(O)cc2C1 (centres undefined)
ED50 [1]: inactive | ED50 [2]: inactive | ED50 [3]: inactive | Ki [4]: 2.8 µM | ED50 [7]: 0.03 µmol/kg | ED50 [8]: 0.03 µmol/kg | ED50 [10]: inactive | Behavioral observation [5]: Partially active | Counts/30 [26]: 160 counts/30 min

CCCN(CCC)C1CCc2ccc(OS(=O)(=O)C(F)(F)F)cc2C1 (centres undefined)
ED50 [27]: 34 µmol/kg | ED50 [28]: 27 µmol/kg | ED50 [29]: Weak activity | Ki [4]: 0.36 µM | ED50 [30]: Weak activity | ED50 [7]: 1.6 µmol/kg | ED50 [8]: 0.4 µmol/kg | Ki [9]: 150 nM | Counts/30 [31]: 170 min | Ki [12]: 1300 nM
